According to ChEMBL document CHEMBL1133665, “Secondary amides of (R)-3,3,3-trifluoro-2-hydroxy-2-methylpropionic acid as inhibitors of pyruvate dehydrogenase kinase” (J Med Chem, 2000):
The source made the active and inactive calls. The rule behind the calls is not given here.

How the values were obtained:
[1] = target: Pyruvate dehydrogenase kinase (Rattus norvegicus, UniProt Q63065+A6IPZ9+Q64536+O54937); test: Inhibitory activity tested against Pyruvate Dehydrogenase Kinase (PDHK) receptor from rats.; format: protein assay
Method in brief: (§1)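 Commercial PDH complex used as the kinase-containing preparation. PDHK inhibition read spectrophotometrically as NADH production at 340 nm, measured with and without ATP. IC50 ± standard error, from purified substances.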

[2] = species on record: Homo sapiens; test: Effective concentration required to increase the oxidation of lactate in cellular assay using Human Skin Fibroblasts; format: functional
Method in brief: (§2)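 Human fibroblasts harvested with trypsin 2-4 days post-confluence and assayed in suspension ((3.5-5) × 10^5 cells per tube) with test compound or solvent control. Equilibrated at 37 °C, then started with DMEM-S containing 25 µM lactate and 0.2 µCi/mL d,l-[1-14C]lactate. Gassed with 95% O2/5% CO2 and shaken 25 min at 37 °C. Stopped with TCA; released 14CO2 trapped and counted by scintillation. EC50 ± standard error.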

[3] = system: Rattus norvegicus; test: In vivo %control of lactate in normal Sprague-Dawley rats after 2 hr at a dose of 300 umol/Kg; format: functional
Method in brief: (§3)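 Male Sprague-Dawley rats, about 200 g, randomly assigned to groups (n = 6/group) and fasted 24 h. Single oral dose of compound in 0.5% carboxymethylcellulose/0.2% Tween-80 (1 mL/100 g), or vehicle alone. Blood taken 2 h post-dose into heparin/fluoride tubes; lactate measured on a biochemistry analyzer. Expressed as percent of vehicle control; groups compared by two-tailed unpaired t-test.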

[4] = system: Rattus norvegicus; test: In vivo %control of lactate in normal Sprague-Dawley rats after 2 hr at a dose of 30 umol/Kg; format: functional; method in brief: as §3
[5] = target: Pyruvate dehydrogenase kinase (Rattus norvegicus) (UniProt Q63065+A6IPZ9+Q64536+O54937); test: Inhibition of Pyruvate Dehydrogenase Kinase (PDHK) receptor from rats; Inactive; format: protein assay; method in brief: as §1
[6] = system: Rattus norvegicus; test: In vivo %control of lactate in normal Sprague-Dawley rats after 2 hr at a dose of 30 umol/Kg; Not active; format: functional, organism-based; method in brief: as §3
[7] = system: Rattus norvegicus; test: In vivo %control of lactate in normal Sprague-Dawley rats after 2 hr at a dose of 300 umol/Kg; Not active; format: functional, organism-based; method in brief: as §3
[8] = species on record: Homo sapiens; test: Effective concentration required to increase the oxidation of lactate in cellular assay using Human Skin Fibroblasts; Inactive; format: functional; method in brief: as §2

Row | SMILES | IC50 [1] | also measured
1 | CC(C)(O)C(=O)Nc1ccccc1Cl | 5 µM | –
2 | C[C@](O)(C(=O)NC1C2CC3CC(C2)CC1C3)C(F)(F)F (stereo not given in full) | 11 µM | –
3 | C[C@](O)(C(=O)Nc1ccccc1Cl)C(F)(F)F | 9.8 µM | –
4 | Cc1cc(C)c(S(=O)(=O)N2CCN(C(=O)[C@@](C)(O)C(F)(F)F)C[C@H]2C)c(C)c1 | 0.039 µM | –
5 | C[C@@H]1CN(C(=O)[C@@](C)(O)C(F)(F)F)CCN1C(=O)C1CCCCC1 | 0.064 µM | Control [4]: 77%
6 | CCCC1CCN(C(=O)C(C)(OC)C(F)(F)F)CC1 (stereo not given) | – | IA [5]: inactive
7 | C[C@@H]1CN(C(=O)[C@@](C)(O)C(F)(F)F)[C@@H](C)CN1/C(=N/C#N)Oc1ccccc1 | 0.0091 µM | –
8 | CC(C)NC(=O)N1CCC(Cc2ccccc2)CC1 | – | IA [5]: inactive
9 | COc1cc(C(=O)N2CCN(C(=O)[C@@](C)(O)C(F)(F)F)C[C@H]2C)cc(OC)c1OC | 0.04 µM | EC50 [2]: 0.159 µM; Control [4]: 71%; Control [3]: 60%
10 | C[C@@H]1CN(C(=O)[C@@](C)(O)C(F)(F)F)CCN1S(=O)(=O)c1ccc(C(C)(C)C)cc1 | 0.036 µM | –
11 | C[C@@H]1CN(C(=O)[C@@](C)(O)C(F)(F)F)CCN1C(=O)c1cc(Cl)cc(Cl)c1 | 0.028 µM | –
12 | C[C@@H]1CN(C(=O)[C@@](C)(O)C(F)(F)F)CCN1c1cc([N+](=O)[O-])ccn1 | 0.112 µM | NA [6]: inactive
13 | COC(C)(C(=O)Nc1ccccc1Cl)C(F)(F)F (stereo not given) | – | IA [5]: inactive
14 | CC(=O)C(=O)NC1C2CC3CC(C2)CC1C3 (stereo not given) | – | IA [5]: inactive
15 | CNC(=O)N1CCCCC1 | – | IA [5]: inactive
16 | C[C@@](O)(C(=O)NC1C2CC3CC(C2)CC1C3)C(F)(F)F (stereo not given in full) | 0.3 µM | NA [7]: inactive
17 | CCCC1CCN(C(=O)[C@](C)(O)C(F)(F)F)CC1 | 75 µM | –
18 | C[C@@H]1CN(C(=O)[C@@](C)(O)C(F)(F)F)CCN1C(=O)c1ccc(C(=O)c2ccccc2)cc1 (stereo in doubt; 11g) | 0.034 µM | EC50 [2]: 0.473 µM; Control [4]: 66%
19 | CC1(C(F)(F)F)OC(=O)N(C2CCCCC2)C1=O (stereo in doubt; 8) | – | IA [5]: inactive
20 | C[C@@](O)(C(=O)N1CCNCC1)C(F)(F)F | – | IA [5]: inactive
21 | C[C@@H]1CN(C(=O)[C@@](C)(O)C(F)(F)F)[C@@H](C)CN1C(=O)c1cc(Cl)cc(Cl)c1 | 0.0033 µM | –
22 | CNS(=O)(=O)N1CCC(Cc2ccccc2)CC1 | – | IA [5]: inactive
23 | CCC(O)(C(=O)NC1C2CC3CC(C2)CC1C3)C(F)(F)F (stereo not given) | 14 µM | –
24 | CC1CCCCN1C(=O)[C@@](C)(O)C(F)(F)F (stereo not given in full) | 2 µM | –
25 | C[C@@](O)(C(=O)N1CCN(C(=O)c2ccc(C#N)cc2)CC1)C(F)(F)F | 6.7 µM | –
26 | CNS(=O)(=O)Nc1ccccc1Cl | – | IA [5]: inactive

Row | SMILES | IC50 [1] | also measured
27 | CC(C)[C@H]1CN(C(=O)c2ccc(C#N)cc2)[C@H](C)CN1C(=O)[C@@](C)(O)C(F)(F)F | 17 µM | –
28 | CC(Oc1ccccc1)(C(=O)NC1CCCCC1)C(F)(F)F (stereo not given) | – | IA [5]: inactive
29 | C[C@@](O)(C(=O)NC1CCCCC1)C(F)(F)F | 6.2 µM | –
30 | CC(O)(C(=O)N1CCCCC1)C(F)(F)F (stereo not given) | 23.9 µM | –
31 | CCCC1CCN(C(=O)[C@@](C)(O)C(F)(F)F)CC1 | 3.1 µM | –
32 | C/N=C(\S)N1CC=C(C(C)(C)C)CC1 | 180 µM | –
33 | CC(=O)N1CCCCC1 | – | IA [5]: inactive
34 | COC(C)(C(=O)NC1C2CC3CC(C2)CC1C3)C(F)(F)F (stereo not given) | – | IA [5]: inactive
35 | CCC(O)(C(=O)Nc1ccccc1Cl)C(F)(F)F (stereo not given) | 20 µM | –
36 | O=C(Nc1ccccc1Cl)C(Cl)Cl | 47 µM | –
37 | CC(C)(O)C(=O)NC1C2CC3CC(C2)CC1C3 (stereo not given) | 10 µM | –
38 | O=C(NC1C2CC3CC(C2)CC1C3)C1(O)CC1 (stereo not given) | 15 µM | –
39 | C[C@@H]1CN(C(=O)[C@@](C)(O)C(F)(F)F)[C@@H](C)CN1C(=O)c1ccc(C(=O)c2ccccc2)cc1 | 0.0198 µM | –
40 | CC1(C(F)(F)F)OC(=O)N(C2CCCCC2)C1=O (stereo in doubt; 9) | – | IA [5]: inactive
41 | CC(C)CC(Cl)C(=O)N1CCC(Cc2ccccc2)CC1 (stereo not given) | – | IA [5]: inactive
42 | C[C@@](O)(C(=O)N1CCCN(c2cc(Cl)ccn2)CC1)C(F)(F)F | 2.59 µM | –
43 | C[C@@](O)(C(=O)Nc1ccccc1Cl)C(F)(F)F | 0.3 µM | EC50 [2]: 5.4 µM; NA [7]: inactive
44 | C[C@@H]1CN(C(=O)[C@@](C)(O)C(F)(F)F)[C@@H](C)CN1C(=O)C1CCCCC1 | 0.013 µM | –
45 | O=C(Nc1ccc(Cl)cc1)N1CCC(Cc2ccccc2)CC1 | – | IA [5]: inactive
46 | O=C(NC1C2CC3CC(C2)CC1C3)C(O)(C(F)(F)F)C(F)(F)F (stereo not given) | 17 µM | –
47 | CNS(=O)(=O)NC1C2CC3CC(C2)CC1C3 (stereo not given) | – | IA [5]: inactive
48 | C[C@@](O)(C(=O)N1CCN(c2cc([N+](=O)[O-])ccn2)CC1)C(F)(F)F | 2.84 µM | –
49 | COC(=O)c1ccc(C(=O)N2C[C@H](C)N(C(=O)[C@@](C)(O)C(F)(F)F)C[C@H]2C)cc1 | 0.019 µM | –
50 | CCC(C)(O)C(=O)Nc1ccccc1Cl (stereo not given) | 23 µM | –
51 | C[C@@H]1CN(C(=O)[C@@](C)(O)C(F)(F)F)CCN1 | – | IA [5]: inactive

More lines, main results first:

Row | IC50 [1] | SMILES | also measured
52 | 31.7 µM | C[C@@](O)(C(=O)N1CCN(C(=O)c2ccccc2)CC1)C(F)(F)F | –
53 | 4.16 µM | C[C@@](O)(C(=O)N1CCN(c2ccccc2)CC1)C(F)(F)F | EC50 [2]: 25.2 µM; Control [3]: 68%
54 | 5.02 µM | C[C@@](O)(C(=O)N1CCN(C(=O)c2cccc3ccccc23)CC1)C(F)(F)F | –
55 | 30 µM | O=C(N1CCC(Cc2ccccc2)CC1)C(Cl)(Cl)Cl | –
56 | 47 µM | C[C@@](O)(C(=O)N1CCCN(Cc2ccccc2)CC1)C(F)(F)F | –
57 | 150 µM | CC(C)(O)C(=O)N1CCC(Cc2ccccc2)CC1 | –
58 | 2.6 µM | CC(Cl)C(=O)N1CCC(Cc2ccccc2)CC1 (stereo not given) | –
59 | 0.0143 µM | C[C@@H]1CN(C(=O)[C@@](C)(O)C(F)(F)F)[C@@H](C)CN1C(=O)OCc1ccccc1 | –
60 | 0.0045 µM | C[C@@H]1CN(C(=O)[C@@](C)(O)C(F)(F)F)[C@@H](C)CN1S(=O)(=O)c1cccc2ccccc12 | NA [6]: inactive
61 | 49 µM | C[C@@H]1CN(S(=O)(=O)c2cccc3ccccc23)[C@@H](C)CN1C(=O)[C@@](C)(O)C(F)(F)F | –
62 | 5.62 µM | C[C@@](O)(C(=O)N1CCCN(C(=O)c2ccccc2)CC1)C(F)(F)F | –
63 | 5.56 µM | C[C@@](O)(C(=O)N1CCN(S(=O)(=O)c2ccccc2)CC1)C(F)(F)F | –
64 | 2.16 µM | CC(O)(C(=O)N1CCC(Cc2ccccc2)CC1)C(F)(F)F (stereo not given) | EC50 [2]: 29 µM; NA [7]: inactive
65 | 0.037 µM | C[C@@H]1CN(C(=O)[C@@](C)(O)C(F)(F)F)CCN1S(=O)(=O)c1ccccc1 | NA [6]: inactive
66 | 22.4 µM | CNC(=O)N1CCC(Cc2ccccc2)CC1 | IA [8]: inactive
67 | > 300 µM | C[C@@H]1CN(Cc2ccccc2)[C@@H](C)CN1C(=O)[C@@](C)(O)C(F)(F)F | IA [5]: inactive
68 | 0.049 µM | C[C@@H]1CN(C(=O)[C@@](C)(O)C(F)(F)F)CCN1/C(=N/C#N)Oc1ccccc1 | Control [4]: 65%

Row | IC50 [1] | SMILES | also measured
69 | 416 µM | CN(C)C(=O)N1CCC(Cc2ccccc2)CC1 | –
70 | 260 µM | O=C(N1CCC(Cc2ccccc2)CC1)C1(O)CC1 | –
71 | 560 µM | C/N=C(/S)N1CCC(Cc2ccccc2)CC1 | –
72 | 1000 µM | COC(=O)N1CCC(Cc2ccccc2)CC1 | –
73 | 0.021 µM | C[C@@H]1CN(C(=O)[C@@](C)(O)C(F)(F)F)CCN1C(=O)OCc1ccccc1 | –
74 | 310 µM | CC(O)C(=O)N1CCC(Cc2ccccc2)CC1 (stereo not given) | –
75 | 15 µM | C[C@@H]1CN(C(=O)[C@@](C)(O)C(F)(F)F)CCN1C(=O)c1ccc(C(=O)c2ccccc2)cc1 (stereo in doubt; 11r) | –
76 | > 1 µM | C[C@@H]1CN(C(=O)[C@@](C)(O)C(F)(F)F)CCN1Cc1ccccc1 | –
77 | 3.37 µM | C[C@@](O)(C(=O)N1CCN(c2ccccn2)CC1)C(F)(F)F | EC50 [2]: 13 µM; Control [3]: 68%
78 | 282 µM | CC(C)(C)C(=O)N1CCC(Cc2ccccc2)CC1 | IA [8]: inactive
79 | 0.179 µM | O=C(C(Cl)Cl)N1CCC(Cc2ccccc2)CC1 | EC50 [2]: 1.12 µM; NA [7]: inactive
80 | 74 µM | CC(=O)N1CCC(Cc2ccccc2)CC1 | IA [8]: inactive
81 | 19.9 µM | C[C@@](O)(C(=O)N1CCN(Cc2ccccc2)CC1)C(F)(F)F | –
82 | 6 µM | C[C@@](O)(C(=O)N1CCN(/C(=N/C#N)Oc2ccccc2)CC1)C(F)(F)F | –
83 | 0.173 µM | C[C@@H]1CN(C(=O)[C@@](C)(O)C(F)(F)F)CCN1C(=O)c1ccccc1 | –
84 | 0.025 µM | C[C@@H]1CN(C(=O)[C@@](C)(O)C(F)(F)F)CCN1S(=O)(=O)c1cccc2ccccc12 | NA [6]: inactive
